Reference: article PMC6403082 (International Journal of Neuropsychopharmacology, 2018)
Like-named read-outs stand apart in the source and are kept apart here. Peptide text beside a SMILES is read from it.

How the values were obtained:
NMDA, MK-801 = experiment: Radioligand displacement, NMDA MK-801 site; assay type: binding; settings: 30 μM test compound; inhibition >50% considered meaningful
NMDA, PCP = experiment: Radioligand displacement, NMDA PCP site; assay type: binding; settings: 30 μM test compound
NMDA, polyamine = experiment: Radioligand displacement, NMDA polyamine site; assay type: binding; settings: 30 μM test compound
NMDA, glutamate = experiment: Radioligand displacement, NMDA glutamate site; assay type: binding; settings: 30 μM test compound
NMDA, glycine = NMDA, glycine (Homo sapiens, UniProt Q05586); experiment: Radioligand displacement, NMDA glycine site; assay type: binding; settings: 30 μM test compound
[1] = system: NMDAR in rat primary cortical neurons; experiment: Intracellular Ca2+ influx; assay type: cell-based; settings: for Effect on 10 μM NMDA-induced calcium response: 300 μM 7-CK or 10 μM MDL; for EC50: rat primary cortical neurons
[2] = system: NMDAR current in rat cortical slices; settings: 100 μM 7-CK; ref Kemp et al., 1988; cited from earlier work
[3] = target: mutant NR1-NR2B receptors (NR1 F484A/T518L) (Homo sapiens, UniProt Q05586+Q13224, F484A/T518L); experiment: [3H] MK-801 binding at glycine-site mutant NR1-NR2B; assay type: biochemical; settings: NR1 F484A/T518L loss-of-function glycine-site mutant vs wild-type NR1-NR2B
Method in brief: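 Crude membranes from transiently transfected HEK cells (NR1-NR2B, wild-type or NR1 F484A/T518L glycine-site mutant), washed in 10 mM Tris·acetate pH 7.4, homogenised, pelleted at 51 500 × g, all at 4°C. […] Then […] [3H] MK-801 (22.5 Ci/mmol) added for 15 min (nonequilibrium), and filtered. n = 18, 2-tailed t test.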

[4] = mPFC microdialysis of rapastinel; assay type: in vivo; settings: rat, sc
Method in brief: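 Freely moving rats had guide cannulae implanted in mPFC (AP +3.2, L +0.5, V −1.5 mm from bregma/dura). After 7 days of recovery, a probe was inserted (3-mm membrane, 50 kDa cutoff) and perfused with aCSF at 1 μL/min (148 NaCl, 4 KCl, 0.8 MgCl2, 1.4 CaCl2, 1.2 Na2HPO4, 0.3 NaH2PO4 mM; pH 7.2). Test compound was given s.c. in sterile saline.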

[5] = target: mutant NR2B (R393E) NMDAR in HEK293 cells (Homo sapiens, UniProt Q05586+Q13224, R393E); experiment: Intracellular calcium response in HEK cells, NR2B R393E; assay type: cell-based
mutant NR2B (R393E) NMDAR in HEK293 cells, sequence (Q13224 27-1484 R393E, other chains not shown): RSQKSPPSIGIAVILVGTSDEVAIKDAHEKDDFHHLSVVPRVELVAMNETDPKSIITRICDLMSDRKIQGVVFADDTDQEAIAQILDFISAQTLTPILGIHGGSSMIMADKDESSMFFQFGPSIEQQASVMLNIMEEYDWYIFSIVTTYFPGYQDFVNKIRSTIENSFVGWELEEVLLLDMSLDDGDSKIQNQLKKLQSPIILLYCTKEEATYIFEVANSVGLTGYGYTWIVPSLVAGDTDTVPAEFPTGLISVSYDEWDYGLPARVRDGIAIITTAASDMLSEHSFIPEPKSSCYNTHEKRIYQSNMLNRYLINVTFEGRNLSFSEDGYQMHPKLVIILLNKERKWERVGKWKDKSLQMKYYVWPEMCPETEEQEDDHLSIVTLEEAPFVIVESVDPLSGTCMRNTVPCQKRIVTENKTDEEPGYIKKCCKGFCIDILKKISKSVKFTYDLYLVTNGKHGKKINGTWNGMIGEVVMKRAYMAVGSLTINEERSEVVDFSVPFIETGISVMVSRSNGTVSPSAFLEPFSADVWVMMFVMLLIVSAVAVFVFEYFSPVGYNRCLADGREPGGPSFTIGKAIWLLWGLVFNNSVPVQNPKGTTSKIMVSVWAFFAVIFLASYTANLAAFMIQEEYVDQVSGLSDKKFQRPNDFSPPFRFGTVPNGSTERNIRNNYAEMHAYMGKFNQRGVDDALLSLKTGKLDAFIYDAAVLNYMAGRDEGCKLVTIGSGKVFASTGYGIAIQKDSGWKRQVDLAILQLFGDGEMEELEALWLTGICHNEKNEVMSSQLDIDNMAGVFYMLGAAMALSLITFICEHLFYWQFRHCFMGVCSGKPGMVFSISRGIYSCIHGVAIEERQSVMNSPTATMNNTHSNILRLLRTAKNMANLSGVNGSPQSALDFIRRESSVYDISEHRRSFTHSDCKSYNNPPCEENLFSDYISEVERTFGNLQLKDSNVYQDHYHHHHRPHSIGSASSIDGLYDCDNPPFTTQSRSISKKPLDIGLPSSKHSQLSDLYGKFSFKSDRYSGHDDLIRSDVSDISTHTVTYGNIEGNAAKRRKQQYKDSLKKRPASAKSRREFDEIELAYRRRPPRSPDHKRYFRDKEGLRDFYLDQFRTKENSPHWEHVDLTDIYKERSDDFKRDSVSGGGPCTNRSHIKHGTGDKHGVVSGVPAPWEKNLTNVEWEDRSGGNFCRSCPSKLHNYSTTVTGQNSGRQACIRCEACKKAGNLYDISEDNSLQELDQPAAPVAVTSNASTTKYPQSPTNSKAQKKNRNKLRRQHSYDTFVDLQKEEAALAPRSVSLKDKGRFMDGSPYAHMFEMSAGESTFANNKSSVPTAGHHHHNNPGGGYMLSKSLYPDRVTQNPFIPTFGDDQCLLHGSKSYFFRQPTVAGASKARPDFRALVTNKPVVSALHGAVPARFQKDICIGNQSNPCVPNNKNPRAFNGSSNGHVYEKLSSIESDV

mutant NR1-NR2B receptors (NR1 F484A/T518L), sequence (Q13224 27-1484, other chains not shown): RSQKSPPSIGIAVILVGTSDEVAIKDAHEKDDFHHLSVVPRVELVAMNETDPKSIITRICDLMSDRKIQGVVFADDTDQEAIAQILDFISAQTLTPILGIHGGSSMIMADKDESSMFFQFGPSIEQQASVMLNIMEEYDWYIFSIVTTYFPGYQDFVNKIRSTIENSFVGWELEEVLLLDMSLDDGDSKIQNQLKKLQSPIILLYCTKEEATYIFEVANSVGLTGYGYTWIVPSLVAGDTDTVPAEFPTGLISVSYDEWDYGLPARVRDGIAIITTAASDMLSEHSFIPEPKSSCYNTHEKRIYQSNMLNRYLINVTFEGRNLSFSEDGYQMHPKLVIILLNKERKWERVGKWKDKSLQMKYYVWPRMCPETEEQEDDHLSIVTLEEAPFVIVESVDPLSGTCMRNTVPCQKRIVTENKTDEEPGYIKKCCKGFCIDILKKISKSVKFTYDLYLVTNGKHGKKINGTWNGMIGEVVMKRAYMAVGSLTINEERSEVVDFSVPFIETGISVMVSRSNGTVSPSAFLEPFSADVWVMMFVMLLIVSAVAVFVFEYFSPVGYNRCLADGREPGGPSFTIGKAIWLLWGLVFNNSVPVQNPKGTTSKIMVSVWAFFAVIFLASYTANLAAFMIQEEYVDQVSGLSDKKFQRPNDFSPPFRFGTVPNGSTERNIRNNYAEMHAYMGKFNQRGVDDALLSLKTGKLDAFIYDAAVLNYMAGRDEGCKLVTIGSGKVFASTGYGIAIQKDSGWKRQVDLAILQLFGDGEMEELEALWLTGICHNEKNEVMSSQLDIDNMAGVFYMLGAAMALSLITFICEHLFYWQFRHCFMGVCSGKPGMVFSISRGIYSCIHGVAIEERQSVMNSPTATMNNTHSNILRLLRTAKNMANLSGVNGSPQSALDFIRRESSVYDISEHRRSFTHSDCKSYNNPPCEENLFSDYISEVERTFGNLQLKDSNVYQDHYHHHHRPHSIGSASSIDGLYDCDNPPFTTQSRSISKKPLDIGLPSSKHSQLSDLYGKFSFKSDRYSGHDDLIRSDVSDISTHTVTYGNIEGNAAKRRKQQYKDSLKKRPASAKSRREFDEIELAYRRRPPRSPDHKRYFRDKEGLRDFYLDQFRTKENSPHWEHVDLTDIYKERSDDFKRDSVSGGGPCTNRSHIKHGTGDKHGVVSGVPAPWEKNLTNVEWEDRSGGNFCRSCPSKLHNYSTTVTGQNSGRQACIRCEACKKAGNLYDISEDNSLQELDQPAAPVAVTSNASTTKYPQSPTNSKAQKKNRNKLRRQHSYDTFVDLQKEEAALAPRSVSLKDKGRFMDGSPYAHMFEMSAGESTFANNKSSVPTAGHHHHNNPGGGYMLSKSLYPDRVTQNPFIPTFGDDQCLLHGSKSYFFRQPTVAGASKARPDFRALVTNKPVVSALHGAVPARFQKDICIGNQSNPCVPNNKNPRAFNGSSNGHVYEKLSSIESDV

CNC1(c2ccccc2Cl)CCCCC1=O (racemic) [(R,S)-ketamine]
NMDA, MK-801(%) radioligand displacement (NMDA, MK-801): 96%
NMDA, PCP (%) radioligand displacement (NMDA, PCP): 94%
NMDA, polyamine (%) radioligand displacement (NMDA, polyamine): −16%
NMDA, glutamate (%) radioligand displacement (NMDA, glutamate): −5%
NMDA, glycine (%) radioligand displacement (NMDA, glycine): 17%

O=C(O)c1cc(O)c2ccc(Cl)cc2n1 [7-CK, 7-chlorokynurenic acid]
Effect on 10 μM NMDA-induced calcium response [1]: completely abolished
Effect on NMDAR current in rat cortical slices [2]: completely blocked

N[C@H](CCCP(=O)(O)O)C(=O)O [(2R)-amino-5-phosphonopentanoate]
Effect on calcium response to NMDA + rapastinel + 7-CK ([1]; 100 μM co-infused): inhibited the calcium response

N[C@H](CO)C(=O)O [D-serine]
EC50 ([1]; read-out: EC50, [Ca2+]i mobilization (D-serine)): 0.29 µM

NCC(=O)O [Glycine, glycine]
Enhancement of [3H] MK-801 binding at mutant receptors [3]: failed to enhance

O=C(O)/C(=C/c1c(C(=O)O)[nH]c2cc(Cl)cc(Cl)c12)c1ccccc1 [MDL]
Block of NMDAR activation by 10 μM NMDA and 100 μM D-serine ([1]; 10 μM MDL, n = 5): −98.5 ± 0.2%
Effect on 10 μM NMDA-induced calcium response [1]: completely abolished

CN[C@H](CC(=O)O)C(=O)O [NMDA, N-methyl-D-aspartate]
EC50 ([1]; read-out: EC50, [Ca2+]i mobilization (NMDA)): 2.8 µM

CN[C@@]1(c2ccccc2Cl)CCCCC1=O [R-ketamine]
NMDA, MK-801(%) radioligand displacement (NMDA, MK-801): 89%
NMDA, PCP (%) radioligand displacement (NMDA, PCP): 88%
NMDA, polyamine (%) radioligand displacement (NMDA, polyamine): 1%
NMDA, glutamate (%) radioligand displacement (NMDA, glutamate): 6%
NMDA, glycine (%) radioligand displacement (NMDA, glycine): −5%

C[C@@H](O)[C@H](N)C(=O)N1CCC[C@H]1C(=O)N1CCC[C@H]1C(=O)N[C@H](C(N)=O)[C@@H](C)O [Rapastinel] (H-TPPT-NH2)
level at time molar ([4]; brain (mPFC) microdialysate, 10 mg/kg): ~30 nM
Tmax ([4]; in vivo): ~20 min
half-life ([4]; in vivo): ~20 min

CN[C@]1(c2ccccc2Cl)CCCCC1=O [S-ketamine]
NMDA, MK-801(%) radioligand displacement (NMDA, MK-801): 98%
NMDA, PCP (%) radioligand displacement (NMDA, PCP): 84%
NMDA, polyamine (%) radioligand displacement (NMDA, polyamine): −17%
NMDA, glutamate (%) radioligand displacement (NMDA, glutamate): −6%
NMDA, glycine (%) radioligand displacement (NMDA, glycine): 0%
IC50 ([1]; read-out: IC50, inhibition of NMDAR-mediated [Ca2+]i accumulation): ~1 µM

N[C@@H](CCC(=O)O)C(=O)O [glutamate]
Receptor activation, % of 1 μM glutamate, mutated NR2B (R393E) [5]: 22.6 ± 1.2%
